# L929 necroptosis: blocks zVAD induced death of L929 cells. L929 zVAD necroptosis rescue, ATP luminescence, 24 h; with zVAD 60 µM. hit rate 0.38% among 220,000. viability rescue, % at 10 µM;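 active means activation, scaled between plate controls, above about 75%, limit read from the data; inactive means activation under that limit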
# TNF necrop inh: inhibitors of TNF-alpha induced necroptosis in Jurkat FADD-/- cells; activation (protection from cell death), % at 10 µM; Jurkat FADD-/- TNF necroptosis rescue, ATP luminescence, 24 h; 0 = TNF only, 100 = no-TNF cells; hit rate 0.068% among 220,000;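 active means activation, meaning protection from cell death, of at least 50% relative to plate controls; inactive means activation below 50%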;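 further: necroptosis triggered by 40 ng/mL TNF-alpha added together with compound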
# Beta2AR agonist: human beta-2 adrenergic receptor agonism by FAP. P07550. Am2.2-beta2AR cells, FAP receptor internalization, flow cytometry. response, % (concentration not given with the values). hit rate 0.43% among 340,000. AID 504454;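 active means response above a set limit, near 3 SD of response in nonfluorescent compounds, cut at about 42% in these data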
# Target sequence (P07550 whole entry, looked up): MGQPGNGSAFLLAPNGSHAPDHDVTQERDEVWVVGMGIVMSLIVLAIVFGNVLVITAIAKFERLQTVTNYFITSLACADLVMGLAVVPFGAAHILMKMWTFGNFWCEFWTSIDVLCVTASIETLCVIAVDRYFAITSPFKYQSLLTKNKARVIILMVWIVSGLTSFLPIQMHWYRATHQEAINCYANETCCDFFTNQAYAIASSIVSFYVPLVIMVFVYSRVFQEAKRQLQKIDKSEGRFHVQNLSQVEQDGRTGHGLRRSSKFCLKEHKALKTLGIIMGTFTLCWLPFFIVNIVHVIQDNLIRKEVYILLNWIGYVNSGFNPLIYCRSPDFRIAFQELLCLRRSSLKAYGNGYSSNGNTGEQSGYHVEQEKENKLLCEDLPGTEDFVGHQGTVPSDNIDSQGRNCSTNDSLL
# Dynein cargo inh: dynein cargo transport inhibition | hit rate 0.47% among 220,000 | z-score, hits read low | 3617.4 mouse cells, GR-EGFP nuclear translocation imaging; test concentration mostly 20 µM; stimulated with dexamethasone, 1 µM; stronger effect = lower value;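 active means plate z-score of nuclear minus cytoplasmic receptor signal below a set negative limit, without overly bright fluorescence or cell loss, cut at about -3.5 in these data, passing the limit was not always enough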;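 further: z-score of nuclear minus cytoplasmic ring GR-EGFP intensity difference per well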
#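 Also added – dexamethasone, 1.0 µM final · Buffer or medium – tet-free, stripped-serum medium · Schedule – induction 48 h, compound 1 h, agonist 30 min · Detection – formaldehyde fixation, Hoechst nuclear stain, 10x automated fluorescence imaging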
# MDM2 E3 inh: inhibitors of human Mdm2 E3 ubiquitin ligase; cell-based MDM2 ubiquitination luciferase reporter, 2 h; 0 = plate control, 100 = twice control, blank-subtracted; Q00987; signal enhancement, % at 5 µM; hit rate 0.11% among 210,000;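 active means signal enhancement of 30% or more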;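 further: luminescence tracks abundance of the self-degrading MDM2-luciferase fusion protein; higher signal means inhibition of MDM2 E3 ligase activity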
#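 Material: Stable MDM2–luciferase fusion reporter cells | Amount: 2000 cells seeded into each well | Dosing: One concentration, 5 µM, with 0.2% DMSO | Incubation: 4 h cell settling then 2 h compound exposure, 37 °C | Measured by: Luciferase luminescence | Read-out basis: % enhancement relative to plate controls after blank subtraction | Benchmarks: Control and blank well means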
# B2AR ag CP1: agonists of human beta-2 adrenergic receptor | shares compounds with Beta2AR agonist | Am2.2-beta2AR cells, FAP surface receptor, flow cytometry; stronger effect = lower value | percent response (surface receptor), % at 10 µM | hit rate 25% among 1,100 | AID 540358;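 active means surface receptor percent response at or below 58%, roughly 3 SD from nonfluorescent compounds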
# B2AR FAP counter: fluorescence artifact in beta-2AR agonist FAP counterscreen; shares compounds with Beta2AR agonist; Am2.2 cells, FAP fluorogen flow cytometry; stronger effect = lower value; 1,100 tested, under 10 active; calls only at 10 µM; AID 588765;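 active means percent response below a set limit in fluorescence channel 1 and below 50% in channel 8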
# A number is an active result; n = inactive; x = no result given; ! = not confirmed by another sample. The list is not random: actives were taken first. Their share in the collection is about 0.97%.
SMILES,L929 necroptosis,TNF necrop inh,Beta2AR agonist,Dynein cargo inh,MDM2 E3 inh,B2AR ag CP1,B2AR FAP counter
CCC1=C(OC(=O)N(CC)CC)N2C(=O)OC(=NCc3ccccc3)[C@]2(C)[C@H]2C1=CC[C@H]1C(=O)N(c3ccccc3)C(=O)[C@H]12,n,n,n,n,n,x,x
CCN(CC)CCCNc1ccc(-c2nnc(-c3ccc(OCC(C)C)cc3)o2)cn1,x,x,48,x,x,n,n
CC(=O)Nc1ccc(C(=O)N2CC(=O)NC(=O)C2)cc1,n,n,n,n,n,x,x
COc1c2ccoc2c(OC[C@@H](OC(C)=O)C(C)(C)O)c2oc(=O)ccc12,x,x,n,x,x,x,x
O=[N+]([O-])c1ccc(Sc2nc3ccccc3o2)c([N+](=O)[O-])c1,n,n,73.8,n,n,n,n
c1cncc(CNc2nc(-c3cccnc3)nc3ccccc23)c1,x,x,n,x,x,n,n
CC(=O)Nc1ccc(C(=O)OCc2ccc(Cl)cc2)cc1,n,n,n,n,n,x,x
CN(C)CCCN1C(=O)c2cccc3c(Br)ccc(c23)C1=O,n,n,n,n,n,x,x
CCOc1ccc(-n2nc3ccc(NC(=O)c4ccc5c(c4)OCCO5)cc3n2)cc1,n,n,69.0,n,n,n,n
COC(=O)CSc1nnnn1-c1ccccc1,n,n,n,n,n,x,x
Cc1ccc(OCc2cc(C(=O)N(C)Cc3cnn(-c4ccccc4C)c3)no2)cn1,x,x,100.1,x,x,19.4,n
CCC(C)[C@@H](C(=O)Nc1ccc2c(c1)OCO2)N1Cc2ccccc2C1=O (stereo partly specified),n,n,n,n,n,x,x
CC1CCN(C(C(=O)Nc2ccc3c(c2)OCO3)c2ccccc2)CC1 (stereo unspecified),n,n,n,n,n,n,n
Cc1[nH]c2ccc(C(=O)N3CCCCC3)cc2c1C,n,n,n,n,n,x,x
COc1ccc(N2C(=O)CC(N3CCN(S(=O)(=O)c4ccc(Cl)cc4)CC3)C2=O)cc1 (stereo unspecified),n,n,n,n,n,x,x
CC(C)(C)NC(=O)C(c1ccc(F)cc1)N(Cc1ccccc1Cl)C(=O)c1ccn[nH]1 (stereo unspecified),n,n,n,n,n,n,n
CSC1=NCCN1C(=O)C(C)Oc1ccccc1 (stereo unspecified),n,n,n,n,n,x,x
COc1ccccc1CNC(=O)CN1CCN(c2ccc(C(C)=O)cc2)CC1,x,x,54.2,x,x,n,n
COCCc1ncc(CN2CCC(C(=O)Nc3ccc(-n4cccn4)cc3)CC2)cn1,x,x,50,x,x,30,n
Fc1ccc(C2=Nc3cccc4cccc(c34)N2)cc1,n,n,n,n,n,x,x
CC(C)(NC(=O)NC(CO)c1ccccc1)c1cccc(C(C)(C)NC(=O)NC(CO)c2ccccc2)c1 (stereo unspecified),x,x,n,x,x,n,n
O=C(Nc1ccc(N2CCCC2)cc1)c1cc(Cl)ccc1Cl,x,x,73.2,x,x,n,n
Cc1oc(CC(C)C)cc1C(=O)Nc1cccc2ccccc12,n,n,42.7,n,n,n,n
COc1ccc(NC(=O)c2c(N)no[n+]2[O-])cc1,n,n,n,n,n,x,x
COc1cc(C(C)=O)ccc1OCC(O)CNCC(O)c1ccccc1 (stereo unspecified),x,x,n,x,x,n,n
SMILES,L929 necroptosis,TNF necrop inh,Beta2AR agonist,Dynein cargo inh,MDM2 E3 inh,B2AR ag CP1,B2AR FAP counter
c1ccc(CNc2nc(-c3cccnc3)nc3ccccc23)cc1,x,x,n,x,x,n,n
O=C(NCCc1ccccc1)c1ccccc1F,n,n,n,n,n,x,x
CN(C)CCCN(C(=O)c1ccc([N+](=O)[O-])s1)c1nc2cc3c(cc2s1)OCCO3,x,x,42.2,x,x,n,n
COc1cc2ncc(S(=O)(=O)c3ccccc3)c(N3CCCC(C)C3)c2cc1OC (stereo unspecified),x,x,69,x,x,9.0,n
CC(=O)c1ccc(OCc2cc(C(=O)N(C)Cc3nc4c(C)cccc4[nH]3)no2)cc1,x,x,n,x,x,x,x
CNc1ccc(Br)cc(C(=O)/C=C/c2ccc(OC)cc2)c1=O,n,n,n,n,n,x,x
COc1ccc(/C=N/n2cnc3c([nH]c4ccc(F)cc43)c2=O)cc1CSc1ccccn1,n,n,57.7,n,n,n,n
